From PubChem BioAssay come the findings set out here.

Assay [1] is described as follows: S. cerevisiae growth inhibition in permissive medium (OD615), pilot counter-assay for S. cerevisiae lifespan shortening project, permissive growth control (AID 705). The following applies: OD615, 24 h, at 10 µM, stronger effect = higher value. The essentials: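 System: engineered DeaD yeast; Medium: permissive raffinose/galactose medium; Compound dosing: 10 µM single dose, 0.25% DMSO; Incubation: 4 h cell pre-growth, 24 h exposure at 30 °C; Technique: OD at 615 nm; Evaluation: growth inhibition from lowered OD615 after 24 h.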

Assay [2] in a line: S. cerevisiae growth inhibition in restrictive medium, OD615, pilot screen, restrictive growth control, yeast lifespan reduction project (AID 706;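 active = growth inhibition above a set limit, 3 SD over mean compound inhibition, in both replicates, cut at about 43% in these data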;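 note: modified DeaD lifespan yeast strain shifted to restrictive glucose medium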). The note with it: OD615, 48 h, at 10 µM, stronger effect = higher value. The gist of the method:
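Material: modified S. cerevisiae; buffer or medium: CSMM-D glucose medium; doses: one concentration, 10 µM final, 0.25% DMSO; incubation: 48 h compound exposure at 30 °C; detection: optical density at 615 nm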

Assay [3] is described as follows: doxorubicin toxicity protection in MRP-1 cells – H69AR cells, CellTiter-Glo, duplicate, MRP-1 activator project, pilot screen (AID 807;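 active = viability increase at or above a cutoff of the median across tested compounds plus 3 SD, cut at about 8.5% in these data, passing the limit was not always enough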;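 note: compound pretreatment 18-22 h then 72 h combined with doxorubicin; 0% = doxorubicin alone and 100% = vehicle without doxorubicin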). The following applies: H69AR viability with doxorubicin, CellTiter-Glo luminescence; at 10 µM; stronger effect = higher value. A general note: ATP-based viability assays read luminescence as a measure of living cells.
Assay [4] in a line: viability of HCT116 without oncogenic beta-catenin – human colon tumor cells, pilot screen (AID 823;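 active = cell viability at or below a set limit in both duplicate runs, the limit being the all-compound median minus 4 SD, cut at about 23% in these data, passing the limit was not always enough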;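 note: 0% = wells killed by 20 µM Hyamine and 100% = untreated DMSO cell wells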). The note with it: HCT116 beta-catenin knockout viability, CellTiter-Glo, 60 h; at 10 µM; stronger effect = lower value.
Assay [5] in a line: viability of PTEN-null HCT116 cells – cell-based, HCT116 clonal line, CellTiter-Glo, pilot screen (AID 824;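 active = viability at or below 27.92% in each of two runs, the all-compound median minus 4 SD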;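 note: 0% = 20 µM Hyamine control and 100% = vehicle cell control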). The note with it: HCT116 PTEN-deleted viability, 60 h, at 10 µM, stronger effect = lower value.
Assay [6] can be described thus: RAM pathway blockade in budding yeast – dse1pr::URA3 reporter, 5-FOA selection, pilot screen (AID 869;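 active = inhibition over a set limit, the all-compound mean plus 3 SD, in both replicate runs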;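 note: 0% = DMSO wells with no growth and 100% = 10 µM 1-NA-PP1 with full growth; RAM network block rescues cells from 5-FOA so hits raise OD615 growth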). The note with it: S. cerevisiae dse1pr::URA3 5-FOA growth, OD615, 2 d; at 10 µM; stronger effect = higher value; strain carries analog-sensitive mutant Cbk1 kinase.
A short description of assay [7]: RAM signaling pathway blockade in yeast – S. cerevisiae, Pdr1DBD-CYC8 efflux-inhibited sensitized strain, primary screen (AID 1298;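 active = RAM network inhibition above 8.4% in each of two replicates, 3 SD over the compound average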;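 note: 0% = DMSO untreated cells without growth and 100% = 10 µM 1-NA-PP1 full growth; higher means more yeast growth rescued from 5-FOA killing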). The following applies: S. cerevisiae cbk1-as DSE1-URA3 strain, 5-FOA growth OD615, 2 d; at 50 µM; stronger effect = higher value.

Unmarked numbers belong to inactive results. Inconclusive results are not listed. Active and inactive are the calls of the source.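 Rule for the calls, unless noted: active = growth inhibition above 25% in both replicates, a cutoff set 3 SD above the mean; inconclusive = above 25% in only one replicate; inactive = the rest.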

One may read the viability as a read-out of living cells in per cent, often relative to untreated cells. The term inhibition denotes the drop in the measured response relative to a control, in per cent.

On to `COc1ccc(C2C3=C(CC(c4ccco4)CC3=O)Nc3ccccc3N2C(C)=O)cc1` (centres undefined), for which the figures for the growth inhibition in assay [1] and in assay [2] were -19% and -16.4%, respectively. For the same compound, the viability increase in assay [3] was -2.47%. Besides, the values for the viability in assay [4] and in assay [5] were 93.5% and 102%, respectively. Also, the inhibition in assay [6] is 1.25%. Also, the RAM network inhibition in assay [7] is 0.96%.

For `O=C1C2CCCN2C(c2cccc(F)c2)N1c1cccc(Cl)c1` (centres undefined), the figures for the growth inhibition in assay [1] and in assay [2] were -10.5% and 1.77%, respectively. In addition, the viability increase in assay [3] was -0.22%. In addition, the viability in assay [4] is 108%; in assay [5] it was 99%. Further, the inhibition in assay [6] was 0.56%. Besides, the RAM network inhibition in assay [7] is -0.05%.

With `C=CCn1c(SCC(=O)N2CCOCC2)nc(O)c(Cc2ccccc2)c1=O`, the growth inhibition in assay [1] is -12.9%; in assay [2], -8.77%. Also, the viability increase in assay [3] is 1.77%. Also, the values for the viability in assay [4] and in assay [5] were 99.4% and 98.5%, respectively. Also, the inhibition in assay [6] was 1.49%. The RAM network inhibition in assay [7] is 1.73%.

In the case of `COc1ccc(Br)cc1/C=N/n1c(C)nnc1C`, the values for the growth inhibition in assay [1] and in assay [2] were -14% and -21%, respectively. Also, in assay [3], the viability increase was -5.21%. Also, the viability is 66% in assay [4] and 67.5% in assay [5]. Also, the inhibition in assay [6] was 1.7%. Also, in assay [7], the RAM network inhibition was -0.74%.

Turning to `O=C1NCCCC1C(=O)N1CCN(C(c2ccccc2)c2ccccc2)CC1` (centres undefined), the growth inhibition in assay [1] was 6.11%; in assay [2] it was 11.2%. For the same compound, in assay [3], the viability increase was 1%. Moreover, the figures for the viability in assay [4] and in assay [5] were 98.5% and 94.3%, respectively. Besides, the inhibition in assay [6] was 0.65%. Also, in assay [7], the RAM network inhibition was 7.67%.

In the case of `O=C(CSc1ccc2nnc(-c3ccc(Cl)cc3)n2n1)N1CCN(c2ccccc2)CC1`, the growth inhibition was 20.5% in assay [1] and 63.7% (active) in assay [2]. The viability increase in assay [3] was -3.11%. The viability in assay [4] was 96.6%; in assay [5], 85.5%. Moreover, the inhibition in assay [6] is -0.195%. Further, in assay [7], the RAM network inhibition was 3.08%.

With `CCN(CC)CCCNC(=O)Cn1cc2c(n1)CCC(C)C2` (centres undefined), the growth inhibition in assay [1] is -3.44%; in assay [2] it was -0.585%. Also, the viability increase in assay [3] is -1.22%. Also, the values for the viability in assay [4] and in assay [5] were 96.9% and 98.1%, respectively. Also, the inhibition in assay [6] was 2.05%. Moreover, the RAM network inhibition in assay [7] is 2.3%.

As to `CCCN1C(=O)c2cc(C(=O)Nc3ccccc3CC)ccc2C1O` (centres undefined), the growth inhibition in assay [1] is -6.36%; in assay [2], -1.31%. Moreover, the viability increase in assay [3] is -0.05%. The figures for the viability in assay [4] and in assay [5] were 101% and 108%, respectively. For the same compound, the inhibition in assay [6] was 0.77%. The RAM network inhibition in assay [7] is 3.59%.

For the compound `Cc1ccc(C2CC(c3cccc(Br)c3)n3nc(N)nc3N2)cc1` (centres undefined), the growth inhibition in assay [1] was 0.285%; in assay [2], 22.3%. In assay [3], the viability increase was -1.6%. The viability in assay [4] is 68.2%; in assay [5], 67.2%. In assay [6], the inhibition was 1.82%. Besides, in assay [7], the RAM network inhibition was 5.91%.

For `CCOC(=O)Cn1c(=O)oc2cc(S(=O)(=O)N3CCCC(C(=O)OCC)C3)ccc21` (centres undefined), the growth inhibition in assay [1] was -2.33%; in assay [2], -20.5%. For the same compound, the viability increase in assay [3] was -1.74%. Further, the viability was 95.4% in assay [4] and 90.7% in assay [5]. The inhibition in assay [6] is 0.87%. Further, the RAM network inhibition in assay [7] is 1.99%.

Turning to `CC(=O)Oc1cc2c(C(=O)NCc3ccncc3)c(C)oc2c2ccccc12`, the growth inhibition in assay [1] was -15.1%; in assay [2], -16.8%. Besides, in assay [3], the viability increase was -3.14%. The results for the viability in assay [4] and in assay [5] were 90.9% and 95.8%, respectively. In assay [6], the inhibition was 0.64%. The RAM network inhibition in assay [7] was 8.02%.

In the case of `O=c1nc(-c2ccccc2)cn[nH]1`, the growth inhibition in assay [1] is -4.61%; in assay [2] it was -4.27%. The viability increase in assay [3] is -0.11%. Besides, the viability is 101% in assay [4] and 105% in assay [5]. In addition, the inhibition in assay [6] was 1.29%. In addition, the RAM network inhibition in assay [7] is 2.6%.

Regarding `O=C(Cn1cc2c(n1)CCCCC2)N1CCCCC1`, the results for the growth inhibition in assay [1] and in assay [2] were -4.8% and -5.9%, respectively. Further, in assay [3], the viability increase was -0.82%. Besides, the values for the viability in assay [4] and in assay [5] were 98.5% and 92.4%, respectively. Moreover, the inhibition in assay [6] is 1.23%. Moreover, in assay [7], the RAM network inhibition is -2.24%.

For `N#Cc1ccc(CSCC(=O)O)cc1`, the growth inhibition in assay [1] was -10.3%; in assay [2] it was -2.01%. In addition, the viability increase in assay [3] is 1.1%. Also, the viability in assay [4] is 97.4%; in assay [5], 107%. Besides, the inhibition in assay [6] is 2.8%. The RAM network inhibition in assay [7] was 4.42%.

Take `COc1ccc(S(=O)(=O)N2CCN(CCO)CC2)cc1-c1nnc2c3ccccc3c(C)nn12`: the values for the growth inhibition in assay [1] and in assay [2] were -4.39% and -6.93%, respectively. Moreover, the viability increase in assay [3] is -0.85%. Moreover, the viability in assay [4] and in assay [5] was 101% each time. Further, in assay [6], the inhibition is 1.31%. The RAM network inhibition in assay [7] is 0.95%.

Consider `CCOCCn1c(SCc2cccc(C)c2)nc2c1c(=O)[nH]c(=O)n2C`, for which the growth inhibition in assay [1] is -7.34%; in assay [2], 10%. Also, the viability increase in assay [3] was -5.79%. The viability in assay [4] is 98%; in assay [5] it was 87.4%. Also, in assay [6], the inhibition is 0.905%. The RAM network inhibition in assay [7] was 2.37%.

For `Cc1cccn2c(=O)c3cc(C#N)c(=NC(=O)c4ccccc4)n(Cc4ccco4)c3nc12`, the values for the growth inhibition in assay [1] and in assay [2] were -4.6% and -12.7%, respectively. The viability increase in assay [3] was -1.26%. Also, the viability in assay [4] was 72.7%; in assay [5], 62.2%. Moreover, in assay [6], the inhibition was 1.75%. The RAM network inhibition in assay [7] is 4.04%.
